Published values gathered from unrelated publications.
Lines come from different studies, so protocols differ.
Sample: plasma

host | route | dose | setting | Cmax | SMILES
male Sprague-Dawley rat | oral | 10 mg/kg | – | 2650 ng/mL | CCN(CC)Cc1ccc2cc(COC(=O)Nc3ccc(C(=O)NO)cc3)ccc2c1
male Sprague-Dawley rat | oral | 3 mg/kg | – | 72.7 ng/mL | O=C1CCC(N2Cc3cc(C4CCN(Cc5ccccc5)CC4)ccc3C2=O)C(=O)N1 (stereo not shown)
male rat | oral | 10 mg/kg | – | 966 ng/mL | CCCCC(=O)Nc1ccc(-c2ccc3ncn(CCC)c(=O)c3c2)cn1
male Sprague-Dawley rat | subcutaneous | 30 nmol/kg | single dose | 98.8 nM | CC[C@H](C)[C@H](NC(=O)[C@@H]1CCCN1C(=O)CNC(=O)[C@H](Cc1ccccc1)NC(=O)[C@H](CC(N)=O)NC(=O)[C@H](CC(N)=O)NC(=O)[C@H](CO)NC(=O)[C@H](CO)NC(=O)[C@H](Cc1c[nH]cn1)NC(=O)[C@H](CCCNC(=N)N)NC(=O)[C@H](CC(C)C)NC(=O)[C@H](Cc1ccccc1)NC(=O)[C@H](CCC(=O)O)NC(=O)[C@H](C)NC(=O)[C@H](CC(C)C)NC(=O)[C@H](CCCNC(=N)N)NC(=O)[C@H](CCC(N)=O)NC(=O)[C@@H](NC(=O)[C@H](C)NC(=O)[C@@H]1CSSC[C@H](NC(=O)[C@H](CCCCN)NC(=O)CC[C@H](NC(=O)CCCCCCCCCCCCCCCCCCC(=O)O)C(=O)O)C(=O)N[C@@H](CC(N)=O)C(=O)N[C@@H]([C@@H](C)O)C(=O)N[C@@H](C)C(=O)N[C@@H]([C@@H](C)O)C(=O)N1)[C@@H](C)O)C(=O)N[C@@H](CC(C)C)C(=O)N1CCC[C@H]1C(=O)N1CCC[C@H]1C(=O)N[C@H](C(=O)N[C@@H](CC(N)=O)C(=O)N[C@H](C(=O)NCC(=O)N[C@@H](CO)C(=O)N[C@@H](CC(N)=O)C(=O)N[C@H](C(=O)N1CCC[C@H]1C(N)=O)[C@@H](C)O)C(C)C)[C@@H](C)O
female Sprague-Dawley rat | oral | 30 mg/kg | – | 4.73 ng/mL | COc1ccc(N(Cc2csc(-c3ccccc3)n2)C(=O)CCCCCC(=O)NO)cc1
female Wistar rat | oral | 1 mg/kg | single dose | 3360 ng/mL | CC(=O)O[C@@H]1CC[C@@]2(C)[C@@H](CC[C@]3(C)[C@@H]2C(=O)C=C2[C@@H]4[C@@H](C)[C@H](C)CC[C@]4(C)CC[C@]23C)[C@@]1(C)C(=O)O
Sprague-Dawley rat | oral | 16 mg/kg | – | 426 ng/mL | C=CC(=O)N1CCC([C@@H]2CCNc3c(C(N)=O)c(-c4ccc(Oc5ccccc5)cc4)nn32)CC1
female Sprague-Dawley rat | intraperitoneal | 50 mg/kg | – | 915 ng/mL | COc1cc(C2C3=C(COC3=O)N(CCO)c3cc4c(cc32)CCC4)cc(OC)c1OC (stereo not shown)
male Sprague-Dawley rat | oral | 2 mg/kg | single dose | 666 ng/mL | CCOc1c([C@H](C)n2nc(C)c3c(N)ncnc32)cc(Cl)c(F)c1[C@@H]1CNC(=O)C1
male Sprague-Dawley rat | intravenous | 5 mg/kg | – | 4120 ng/mL | COc1cc(-c2cc(C(C)=O)n3ccccc23)c(OC)cc1Cn1ccnc1
male Sprague-Dawley rat | intravenous | 1 mg/kg | single dose | 802 ng/mL | Cc1cc2c(C(N)=O)cccc2n1-c1nc2c(c(NCc3ccccc3)n1)CCCN2
male Sprague-Dawley rat | oral | 100 mg/kg | single dose | 956 ng/mL | CNC(=O)c1cc(Oc2ccc(NC(=O)Nc3ccc(Cl)c(C(F)(F)F)c3)cc2)ccn1
male Sprague-Dawley rat | oral | 10 mg/kg | single dose | 23.4 ng/mL | CONC(=O)c1cccc2c1cc(C)n2-c1nc2c(c(NCc3ccccc3)n1)CCCN2
male Sprague-Dawley rat | oral | 40 mg/kg | – | 20.2 ng/mL | COc1nc(-c2cccc(-c3ccccc3)c2C)ccc1CNCCNC(=O)CCCCCCCCCCC(=O)N1CCN(CCNC(=O)c2cc3c(=O)n4cccc(C)c4nc3n(CCc3cccs3)c2=N)CC1
Sprague-Dawley rat | intravenous | 1 mg/kg | single dose | 2250 ng/mL | C[C@H]1Oc2cc(cnc2N)-c2c(nn(C)c2C#N)CN(C)C(=O)c2ccc(F)cc21
male Wistar rat | subcutaneous | 125 mg/kg | single dose | 205000 ng/mL | CCCCCCCCCC(=O)N[C@@H](Cc1c[nH]c2ccccc12)C(=O)N[C@H](CC(N)=O)C(=O)N[C@@H](CC(=O)O)C(=O)N[C@@H]1C(=O)NCC(=O)N[C@@H](CCCN)C(=O)N[C@@H](CC(=O)O)C(=O)N[C@H](C)C(=O)N[C@@H](CC(=O)O)C(=O)NCC(=O)N[C@H](CO)C(=O)N[C@@H]([C@H](C)CC(=O)O)C(=O)N[C@@H](CC(=O)c2ccccc2N)C(=O)O[C@@H]1C
